Results published in ChEMBL document CHEMBL3758106, “Antitumor Activity of Americanin A Isolated from the Seeds of Phytolacca americana by Regulating the ATM/ATR Signaling Pathway and the Skp2-p27 Axis in Human Colon Cancer Cells” (J Nat Prod, 2015).
pIC50: −log10 of the molar value. Activity calls are given as the source filed them. No cut-off for these calls is given here.

Key:
[1] = Downregulation of phosphorylated ATM expression in human HCT116 cells at 30 uM after 1 hr by Western blot analysis; assay type: functional, cell-based; conditions: HCT-116, TDE = time-dependent effect
Summary of the method: (§1)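 HCT116 cells exposed for 1 h in complete medium; RIPA lysates quantified by BCA, equal protein separated on 8–13% SDS-PAGE, transferred to PVDF, probed with primary antibodies overnight at 4 °C and HRP secondaries, chemiluminescence read-out.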

[2] = system: HCT-116; test: Antiproliferative activity against human HCT116 cells after 5 to 40 uM by SRB assay; assay type: functional, cell-based; conditions: TDE = time-dependent effect
[3] = system: HCT-116; test: Induction of reactive oxygen species in human HCT116 cells after 48 hrs by DCFH-DA staining-based flow cytometric analysis; assay type: functional, cell-based
Summary of the method: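 HCT116 cells seeded overnight, then exposed to test compounds, alone or with NAC, for 48 h in complete medium. Loaded with 20 μM DCFH-DA for 30 min; intracellular ROS in 20 000 cells per group read by flow cytometry as histograms.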

[4] = system: HCT-116; test: Induction of cell cycle arrest in human HCT116 cells assessed as accumulation at G0/G1 phase at 15 uM after 48 hrs by propidium iodide staining-based flow cytometric analysis in presence of RNase A (reference value: 54.3%); assay type: functional
[5] = system: HCT-116; test: Induction of apoptosis in human HCT116 cells assessed as early apoptotic cells at 15 uM after 48 hrs by annexin V-FITC/propidium iodide staining-based flow cytometric analysis (reference value: 1.6%); assay type: functional
[6] = Downregulation of cyclin B1 expression in human HCT116 cells at 7.5 to 30 uM after 24 hrs by Western blot analysis; assay type: functional, cell-based; conditions: HCT-116
Summary of the method: (§2)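 HCT116 cells exposed 24 h in complete medium; lysed in RIPA buffer (pH 8.0), protein by BCA, equal loads run on 8–13% SDS-PAGE, PVDF transfer, blocked in 5% BSA/TBST, primary antibodies overnight at 4 °C, HRP secondaries 2 h RT, ECL detection; β-actin as loading control.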

[7] = system: HCT-116; test: Induction of cell cycle arrest in human HCT116 cells assessed as accumulation at sub-G1 phase at 15 uM after 24 hrs by propidium iodide staining-based flow cytometric analysis in presence of RNase A (reference value: 1.5%); assay type: functional
[8] = Antiproliferative activity against p53-null human HCT116 cells assessed as cell viability after 72 hrs by SRB assay; assay type: functional, cell-based; conditions: HCT-116, 72 h
Summary of the method: (§3)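 p53 wild-type and p53-null HCT116 cells in 96-well plates treated 72 h; SRB assay (TCA fix, SRB stain, Tris pH 10.0 solubilisation, A515); viability vs solvent control, IC50 by nonlinear regression.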

[9] = system: HCT-116; test: Induction of cell cycle arrest in human HCT116 cells assessed as accumulation at sub-G1 phase at 30 uM after 48 hrs by propidium iodide staining-based flow cytometric analysis in presence of RNase A (reference value: 6.5%); assay type: functional
[10] = system: HCT-116; test: Induction of cell cycle arrest in human HCT116 cells assessed as accumulation at G2/M phase at 7.5 uM after 24 hrs by propidium iodide staining-based flow cytometric analysis in presence of RNase A (reference value: 20.6%); assay type: functional
[11] = system: SW480; test: Antiproliferative activity against human SW480 cells after 24 to 72 hrs by SRB assay; assay type: functional, cell-based
Summary of the method: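 Cells grown in 96-well plates (RPMI 1640; MRC-5 in MEM, 10% FBS, antibiotics) with compound […]; fixed in 10% TCA 30 min at 4 °C, stained 0.4% SRB in 1% acetic acid 1 h, dye dissolved in 10 mM Tris pH 10.0, A515 read; viability as % of solvent control, IC50 by nonlinear regression; mean of three independent experiments.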

[12] = Downregulation of phosphorylated cyclin B1 at Ser147 expression in human HCT116 cells at 7.5 to 30 uM after 24 hrs by Western blot analysis; assay type: functional, cell-based; conditions: HCT-116; summary of the method: as §2
[13] = system: HCT-116; test: Induction of cell cycle arrest in human HCT116 cells assessed as accumulation at G2/M phase at 30 uM after 24 hrs by propidium iodide staining-based flow cytometric analysis in presence of RNase A (reference value: 20.6%); assay type: functional
[14] = Downregulation of phosphorylated ATR expression in human HCT116 cells at 30 uM after 1 hr by Western blot analysis; assay type: functional, cell-based; conditions: HCT-116, TDE = time-dependent effect; summary of the method: as §1
[15] = Antiproliferative activity against p53-expressing human HCT116 cells assessed as cell viability after 72 hrs by SRB assay; assay type: functional, cell-based; conditions: HCT-116, 72 h; summary of the method: as §3
[16] = system: HCT-116; test: Induction of apoptosis in human HCT116 cells assessed as dead cells at 30 uM after 48 hrs by annexin V-FITC/propidium iodide staining-based flow cytometric analysis (reference value: 4.2%); assay type: functional
[17] = Upregulation of ATR expression in human HCT116 cells up to 24 hrs at 1 hr by Western blot analysis; assay type: functional, cell-based; conditions: HCT-116
[18] = system: HCT-116; test: Induction of apoptosis in human HCT116 cells assessed as cleaved caspase 8 level at 30 uM up to 24 hrs by Western blot analysis; assay type: functional, cell-based
[19] = system: Mus musculus; test: Toxicity in nude mouse at 5 to 10 mg/kg, ip administered 3 times per week measured on day 41; assay type: organism-based; conditions: in vivo
Summary of the method: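 Nude mice implanted s.c. in the flank with 2 × 10^6 HCT116 cells. Once tumors reached about 120 mm3, mice were randomized, six per group, to vehicle or compound at 5 or 10 mg/kg ip (200 μL) three times weekly; irinotecan 10 mg/kg ip once weekly as reference. Body weight recorded twice weekly to assess toxicity; study ended day 41.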

[20] = system: HCT-116; test: Induction of cell cycle arrest in human HCT116 cells assessed as accumulation at sub-G1 phase at 7.5 uM after 24 hrs by propidium iodide staining-based flow cytometric analysis in presence of RNase A (reference value: 1.5%); assay type: functional
[21] = system: Mus musculus; test: Downregulation of Skp2 in human HCT116 cells xenografted in nude mouse at 5 to 10 mg/kg, ip administered 3 times per week measured on day 41 by Western blot analysis; assay type: functional, organism-based; conditions: HCT-116
Summary of the method: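 Excised frozen xenograft tumours homogenised in lysis buffer; protein by Bradford assay, then Western blotting for Skp2 with β-actin as control.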

[22] = system: HCT-116; test: Induction of apoptosis in human HCT116 cells assessed as viable cells at 30 uM after 48 hrs by annexin V-FITC/propidium iodide staining-based flow cytometric analysis (reference value: 87.4%); assay type: functional; conditions: HCT-116, 48 h, read-out: Activity
[23] = target: Cullin-1/S-phase kinase-associated protein 1 (Homo sapiens) (UniProt Q13616+P63208); test: Inhibition of Cul-1/Skp1 protein interaction in human HCT116 cells after 24 hrs by immunoprecipitation assay; assay type: cell-based; conditions: HCT-116
Cullin-1/S-phase kinase-associated protein 1 (Homo sapiens), sequence (P63208 whole entry, looked up): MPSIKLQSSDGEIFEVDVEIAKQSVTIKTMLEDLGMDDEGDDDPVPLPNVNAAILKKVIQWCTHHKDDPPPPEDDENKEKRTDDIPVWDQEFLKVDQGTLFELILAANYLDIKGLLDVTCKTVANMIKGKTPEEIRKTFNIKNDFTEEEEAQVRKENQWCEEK
Cullin-1/S-phase kinase-associated protein 1 (Homo sapiens), sequence (Q13616 whole entry, looked up): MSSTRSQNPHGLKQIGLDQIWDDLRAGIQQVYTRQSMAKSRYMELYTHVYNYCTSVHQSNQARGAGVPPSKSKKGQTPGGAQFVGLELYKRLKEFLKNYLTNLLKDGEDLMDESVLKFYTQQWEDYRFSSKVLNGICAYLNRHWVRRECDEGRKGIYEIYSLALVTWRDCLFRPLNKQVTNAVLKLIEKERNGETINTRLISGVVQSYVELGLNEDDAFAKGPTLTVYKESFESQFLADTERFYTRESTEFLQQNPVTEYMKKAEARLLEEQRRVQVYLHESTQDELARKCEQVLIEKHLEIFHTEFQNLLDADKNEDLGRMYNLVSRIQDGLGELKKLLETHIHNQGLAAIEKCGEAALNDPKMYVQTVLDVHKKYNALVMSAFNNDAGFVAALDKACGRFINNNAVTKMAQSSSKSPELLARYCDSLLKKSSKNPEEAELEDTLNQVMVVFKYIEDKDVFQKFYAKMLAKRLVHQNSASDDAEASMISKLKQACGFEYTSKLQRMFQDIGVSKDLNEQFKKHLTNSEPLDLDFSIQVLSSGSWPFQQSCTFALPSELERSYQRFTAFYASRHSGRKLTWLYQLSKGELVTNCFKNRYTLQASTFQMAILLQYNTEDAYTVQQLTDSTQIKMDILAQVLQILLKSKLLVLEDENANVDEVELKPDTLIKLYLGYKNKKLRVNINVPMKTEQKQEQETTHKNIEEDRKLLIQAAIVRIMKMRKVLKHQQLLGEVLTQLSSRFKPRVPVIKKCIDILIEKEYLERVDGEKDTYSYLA
Summary of the method: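 Protein measured by Bradford, equal amounts pulled down with anti-Cul-1 antibody on Protein G sepharose at 4 °C. Eluates boiled in Laemmli buffer with 2-mercaptoethanol and probed by Western blot.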

[24] = Antiproliferative activity against human HCT116 cells assessed as cell viability after 72 hrs by SRB assay; assay type: functional, cell-based; conditions: HCT-116, 72 h
Summary of the method: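 HCT116 cells in 96-well plates exposed 24, 48 or 72 h; TCA fixation, 0.4% SRB staining, dye solubilised in 10 mM Tris pH 10.0, absorbance at 515 nm; viability relative to solvent-treated control.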

[25] = system: HCT-116; test: Induction of cell cycle arrest in human HCT116 cells assessed as accumulation at G2/M phase at 30 uM after 48 hrs by propidium iodide staining-based flow cytometric analysis in presence of RNase A (reference value: 19.7%); assay type: functional

Compound: O=C/C=C/c1ccc2c(c1)O[C@@H](CO)[C@H](c1ccc(O)c(O)c1)O2 [AMERICANIN A]
- Activity [1]: tde
- Activity [2]: tde
- Activity [3]: Dose-dependent effect
- Activity [4]: 23.4%
- Activity [5]: 12.2%
- Activity [6]: Active
- Activity [7]: 3%
- pIC50 [8]: 5.11
- Activity [9]: 52%
- Activity [10]: 27.5%
- pIC50 [11]: 4.56
- Activity [12]: Active
- Activity [13]: 38.9%
- Activity [14]: tde
- pIC50 [15]: 5.08
- Activity [16]: 5.1%
- Activity [17]: Dose-dependent effect
- Activity [18]: Active
- Activity [19]: Non-toxic
- Activity [20]: 1.9%
- Activity [21]: Active
- viability at 30 µM [22]: 51.4%
- inhibition [23]: inactive
- pIC50 [24]: 5.06
- Activity [25]: 19%
